Measurements taken from ChEMBL document CHEMBL1165965, “Synthesis and structure-activity relationships of 1,2,3,4-tetrahydropyrido[2,3-b]pyrazines as potent and selective inhibitors of the anaplastic lymphoma kinase” (Bioorg Med Chem, 2010).

What was measured:
[1] = molecular target: Protein-tyrosine kinase 2-beta (Homo sapiens) (UniProt Q14289); assay: Inhibition of PYK2 at 1 uM
Procedure, shortened: (§1)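 Single-concentration screen on the Ambit KINOMEscan platform, run against a panel of 250–400 kinases. Per-kinase inhibition was also summarized as S(90), the fraction of kinases inhibited by more than 90%.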

[2] = molecular target: Vascular endothelial growth factor receptor 3 (Homo sapiens) (UniProt P35916); assay: Inhibition of FLT4 at 1 uM; procedure, shortened: as §1
[3] = molecular target: TGF-beta receptor type-2 (Homo sapiens) (UniProt P37173); assay: Inhibition of TGFBR2 at 1 uM
[4] = molecular target: T1, Ankyrin repeat and protein kinase domain-containing protein 1 (Homo sapiens) (UniProt Q8NFD2); assay: Inhibition of ANKK1 at 1 uM
T1 sequence (whole entry): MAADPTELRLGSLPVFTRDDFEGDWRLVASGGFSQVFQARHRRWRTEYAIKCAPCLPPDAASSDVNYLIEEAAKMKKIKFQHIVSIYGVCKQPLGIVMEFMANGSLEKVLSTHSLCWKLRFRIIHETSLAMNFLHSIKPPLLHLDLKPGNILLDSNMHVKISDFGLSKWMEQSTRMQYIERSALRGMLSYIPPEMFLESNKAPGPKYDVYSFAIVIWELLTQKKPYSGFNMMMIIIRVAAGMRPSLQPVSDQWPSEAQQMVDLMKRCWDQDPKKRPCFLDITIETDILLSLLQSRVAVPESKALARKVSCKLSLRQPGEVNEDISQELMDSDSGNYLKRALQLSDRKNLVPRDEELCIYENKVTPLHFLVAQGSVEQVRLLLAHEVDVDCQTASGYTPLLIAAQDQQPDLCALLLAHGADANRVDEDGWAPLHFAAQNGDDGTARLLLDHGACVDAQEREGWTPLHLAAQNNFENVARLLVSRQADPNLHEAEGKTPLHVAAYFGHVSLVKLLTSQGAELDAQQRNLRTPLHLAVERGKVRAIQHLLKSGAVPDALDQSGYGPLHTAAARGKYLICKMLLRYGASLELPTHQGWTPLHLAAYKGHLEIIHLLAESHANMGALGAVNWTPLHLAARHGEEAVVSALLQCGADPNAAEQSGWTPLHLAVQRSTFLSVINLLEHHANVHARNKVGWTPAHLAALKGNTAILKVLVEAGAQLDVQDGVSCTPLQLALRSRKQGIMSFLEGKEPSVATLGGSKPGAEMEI

[5] = molecular target: T2, Mitogen-activated protein kinase kinase kinase 13 (Homo sapiens) (UniProt O43283); assay: Inhibition of LZK at 1 uM
T2 sequence (whole entry): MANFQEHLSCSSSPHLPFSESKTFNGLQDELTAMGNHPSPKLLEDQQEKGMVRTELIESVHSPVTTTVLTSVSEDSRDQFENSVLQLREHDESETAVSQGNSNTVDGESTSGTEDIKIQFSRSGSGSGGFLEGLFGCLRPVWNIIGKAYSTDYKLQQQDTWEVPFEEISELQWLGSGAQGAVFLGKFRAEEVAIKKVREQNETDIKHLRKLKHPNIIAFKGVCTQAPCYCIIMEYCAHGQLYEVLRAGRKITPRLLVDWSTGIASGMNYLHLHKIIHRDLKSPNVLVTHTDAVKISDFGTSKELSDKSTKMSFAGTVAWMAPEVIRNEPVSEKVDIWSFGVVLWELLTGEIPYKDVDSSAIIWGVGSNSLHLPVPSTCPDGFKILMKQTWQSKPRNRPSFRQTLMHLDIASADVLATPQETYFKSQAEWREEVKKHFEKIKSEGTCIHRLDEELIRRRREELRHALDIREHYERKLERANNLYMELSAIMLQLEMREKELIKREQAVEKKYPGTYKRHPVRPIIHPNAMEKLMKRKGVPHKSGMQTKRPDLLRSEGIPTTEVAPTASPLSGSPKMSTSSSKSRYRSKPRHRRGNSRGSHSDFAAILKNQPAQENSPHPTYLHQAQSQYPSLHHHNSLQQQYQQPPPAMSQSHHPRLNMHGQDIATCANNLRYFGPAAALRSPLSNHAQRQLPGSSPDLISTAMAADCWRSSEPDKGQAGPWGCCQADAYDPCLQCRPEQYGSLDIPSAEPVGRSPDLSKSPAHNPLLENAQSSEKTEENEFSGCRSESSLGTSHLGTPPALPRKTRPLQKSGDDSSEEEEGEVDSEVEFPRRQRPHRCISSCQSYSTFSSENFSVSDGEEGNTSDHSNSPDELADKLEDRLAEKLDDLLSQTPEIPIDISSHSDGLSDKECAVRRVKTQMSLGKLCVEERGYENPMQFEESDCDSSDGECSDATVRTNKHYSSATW

[6] = molecular target: Serine/threonine-protein kinase PAK 4 (Homo sapiens) (UniProt O96013); assay: Inhibition of PAK4 at 1 uM
[7] = molecular target: T3, Serine/threonine-protein kinase Nek9 (Homo sapiens) (UniProt Q8TD19); assay: Inhibition of NEK9 at 1 uM
T3 sequence (whole entry): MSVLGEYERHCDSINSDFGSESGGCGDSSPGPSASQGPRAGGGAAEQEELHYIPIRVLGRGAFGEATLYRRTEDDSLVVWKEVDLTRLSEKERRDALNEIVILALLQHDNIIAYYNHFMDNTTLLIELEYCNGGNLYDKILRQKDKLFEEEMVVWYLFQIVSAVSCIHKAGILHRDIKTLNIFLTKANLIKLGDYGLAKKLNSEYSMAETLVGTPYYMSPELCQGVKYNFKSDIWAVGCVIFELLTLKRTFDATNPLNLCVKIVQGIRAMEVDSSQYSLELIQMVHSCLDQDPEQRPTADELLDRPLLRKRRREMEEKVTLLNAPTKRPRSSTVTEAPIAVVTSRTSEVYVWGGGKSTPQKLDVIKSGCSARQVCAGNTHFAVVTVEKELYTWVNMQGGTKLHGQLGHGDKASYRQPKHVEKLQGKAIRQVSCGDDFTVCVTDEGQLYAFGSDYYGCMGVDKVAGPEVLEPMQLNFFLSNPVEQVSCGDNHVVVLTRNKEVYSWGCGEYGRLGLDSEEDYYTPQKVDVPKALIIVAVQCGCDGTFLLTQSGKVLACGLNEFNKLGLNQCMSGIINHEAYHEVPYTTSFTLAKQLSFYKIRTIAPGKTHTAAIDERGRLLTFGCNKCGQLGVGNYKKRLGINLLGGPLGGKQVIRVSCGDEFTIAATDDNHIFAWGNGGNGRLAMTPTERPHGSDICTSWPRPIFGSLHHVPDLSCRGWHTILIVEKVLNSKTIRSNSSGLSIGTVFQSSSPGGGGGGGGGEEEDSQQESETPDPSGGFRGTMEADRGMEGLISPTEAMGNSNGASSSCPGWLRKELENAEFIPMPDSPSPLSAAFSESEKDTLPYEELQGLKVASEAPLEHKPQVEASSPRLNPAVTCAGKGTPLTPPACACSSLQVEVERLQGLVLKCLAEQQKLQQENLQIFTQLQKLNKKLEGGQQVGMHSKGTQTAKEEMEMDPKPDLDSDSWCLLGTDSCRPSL

[8] = molecular target: Serine/threonine-protein kinase PLK2 (Homo sapiens) (UniProt Q9NYY3); assay: Inhibition of PLK2 at 1 uM
Chain of Serine/threonine-protein kinase PLK2 (Homo sapiens) (Q9NYY3 whole entry, looked up): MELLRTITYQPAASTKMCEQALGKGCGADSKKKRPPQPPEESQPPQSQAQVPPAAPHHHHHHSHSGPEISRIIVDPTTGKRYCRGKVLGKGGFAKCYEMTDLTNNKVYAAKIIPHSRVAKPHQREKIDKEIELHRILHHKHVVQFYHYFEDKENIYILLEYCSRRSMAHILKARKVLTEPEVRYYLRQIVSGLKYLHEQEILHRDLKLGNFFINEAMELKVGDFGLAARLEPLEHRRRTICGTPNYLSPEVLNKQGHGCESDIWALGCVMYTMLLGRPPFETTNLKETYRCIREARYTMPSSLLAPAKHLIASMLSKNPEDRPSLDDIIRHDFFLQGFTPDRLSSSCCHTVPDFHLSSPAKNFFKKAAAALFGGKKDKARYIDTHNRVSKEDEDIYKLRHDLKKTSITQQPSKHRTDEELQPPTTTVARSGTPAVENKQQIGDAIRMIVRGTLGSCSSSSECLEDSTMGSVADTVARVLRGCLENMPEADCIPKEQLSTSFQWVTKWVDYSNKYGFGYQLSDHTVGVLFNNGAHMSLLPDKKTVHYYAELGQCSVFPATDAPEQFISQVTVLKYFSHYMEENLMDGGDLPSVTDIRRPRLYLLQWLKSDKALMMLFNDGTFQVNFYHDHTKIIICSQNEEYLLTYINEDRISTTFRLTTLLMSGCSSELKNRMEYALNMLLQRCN

Chain of Vascular endothelial growth factor receptor 3 (Homo sapiens) (P35916 whole entry): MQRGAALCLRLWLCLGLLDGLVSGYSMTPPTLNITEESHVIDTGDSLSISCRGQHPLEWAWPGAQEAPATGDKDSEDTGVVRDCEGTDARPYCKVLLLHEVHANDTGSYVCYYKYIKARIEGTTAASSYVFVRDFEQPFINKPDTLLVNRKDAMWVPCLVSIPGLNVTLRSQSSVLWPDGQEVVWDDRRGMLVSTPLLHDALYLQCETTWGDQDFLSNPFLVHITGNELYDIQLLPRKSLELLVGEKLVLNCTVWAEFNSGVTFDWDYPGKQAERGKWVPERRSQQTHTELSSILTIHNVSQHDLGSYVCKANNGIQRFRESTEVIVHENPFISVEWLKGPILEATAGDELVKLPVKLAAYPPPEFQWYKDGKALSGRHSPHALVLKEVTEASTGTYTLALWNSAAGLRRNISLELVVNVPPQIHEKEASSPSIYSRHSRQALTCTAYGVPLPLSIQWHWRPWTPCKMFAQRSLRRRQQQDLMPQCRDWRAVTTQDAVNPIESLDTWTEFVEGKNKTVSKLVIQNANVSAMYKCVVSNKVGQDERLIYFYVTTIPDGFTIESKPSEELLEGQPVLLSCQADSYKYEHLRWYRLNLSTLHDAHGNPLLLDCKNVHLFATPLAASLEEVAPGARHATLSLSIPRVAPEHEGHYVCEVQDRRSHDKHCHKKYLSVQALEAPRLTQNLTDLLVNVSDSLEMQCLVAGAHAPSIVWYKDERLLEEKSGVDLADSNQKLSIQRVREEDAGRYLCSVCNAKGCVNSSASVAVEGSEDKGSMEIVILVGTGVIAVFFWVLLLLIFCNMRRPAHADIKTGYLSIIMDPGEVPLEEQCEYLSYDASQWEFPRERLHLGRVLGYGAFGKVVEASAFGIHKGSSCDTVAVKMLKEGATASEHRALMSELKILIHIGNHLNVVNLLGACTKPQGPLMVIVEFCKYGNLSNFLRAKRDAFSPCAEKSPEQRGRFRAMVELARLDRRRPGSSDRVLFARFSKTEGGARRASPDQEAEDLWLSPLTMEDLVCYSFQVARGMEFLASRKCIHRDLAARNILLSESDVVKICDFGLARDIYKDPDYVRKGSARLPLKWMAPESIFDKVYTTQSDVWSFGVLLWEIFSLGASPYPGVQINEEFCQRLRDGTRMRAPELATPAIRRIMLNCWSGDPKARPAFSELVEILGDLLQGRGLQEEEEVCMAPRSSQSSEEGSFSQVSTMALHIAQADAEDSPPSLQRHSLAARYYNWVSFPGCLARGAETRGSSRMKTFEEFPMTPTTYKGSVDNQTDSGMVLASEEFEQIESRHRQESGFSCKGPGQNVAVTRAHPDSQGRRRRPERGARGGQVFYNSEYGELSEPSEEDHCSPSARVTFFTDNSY
Chain of TGF-beta receptor type-2 (Homo sapiens) (P37173 whole entry, the tested form may be a part): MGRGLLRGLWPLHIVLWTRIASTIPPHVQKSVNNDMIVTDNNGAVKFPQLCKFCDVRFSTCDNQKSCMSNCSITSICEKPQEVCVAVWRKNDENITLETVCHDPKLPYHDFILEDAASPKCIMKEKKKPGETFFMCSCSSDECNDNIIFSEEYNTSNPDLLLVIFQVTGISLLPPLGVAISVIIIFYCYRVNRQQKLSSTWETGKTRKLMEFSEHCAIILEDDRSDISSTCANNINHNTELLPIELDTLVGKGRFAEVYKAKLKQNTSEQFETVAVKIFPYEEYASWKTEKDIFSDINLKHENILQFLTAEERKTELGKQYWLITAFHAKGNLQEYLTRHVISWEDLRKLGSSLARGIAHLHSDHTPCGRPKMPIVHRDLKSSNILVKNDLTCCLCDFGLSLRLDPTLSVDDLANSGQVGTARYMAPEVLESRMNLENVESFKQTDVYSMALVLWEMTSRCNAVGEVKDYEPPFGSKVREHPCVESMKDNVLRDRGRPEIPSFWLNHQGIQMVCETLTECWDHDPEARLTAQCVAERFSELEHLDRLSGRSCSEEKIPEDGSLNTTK
Chain of Serine/threonine-protein kinase PAK 4 (Homo sapiens) (O96013 whole entry, looked up): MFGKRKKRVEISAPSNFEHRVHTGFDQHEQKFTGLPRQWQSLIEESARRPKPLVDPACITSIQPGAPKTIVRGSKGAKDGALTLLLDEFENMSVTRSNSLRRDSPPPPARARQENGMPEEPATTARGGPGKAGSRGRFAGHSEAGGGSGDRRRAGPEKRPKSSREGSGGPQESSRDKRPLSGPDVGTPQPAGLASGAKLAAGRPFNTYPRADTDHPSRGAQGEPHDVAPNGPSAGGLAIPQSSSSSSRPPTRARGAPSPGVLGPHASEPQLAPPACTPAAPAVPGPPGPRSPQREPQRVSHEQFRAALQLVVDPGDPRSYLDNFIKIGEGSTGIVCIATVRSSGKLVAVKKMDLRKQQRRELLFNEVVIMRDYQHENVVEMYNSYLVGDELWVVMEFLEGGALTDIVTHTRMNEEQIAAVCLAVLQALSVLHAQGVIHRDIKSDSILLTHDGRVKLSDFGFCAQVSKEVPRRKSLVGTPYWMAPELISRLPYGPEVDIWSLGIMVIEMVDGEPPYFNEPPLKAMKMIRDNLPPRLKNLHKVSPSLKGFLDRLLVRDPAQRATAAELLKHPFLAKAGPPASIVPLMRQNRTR
Chain of Protein-tyrosine kinase 2-beta (Homo sapiens) (Q14289 whole entry, looked up): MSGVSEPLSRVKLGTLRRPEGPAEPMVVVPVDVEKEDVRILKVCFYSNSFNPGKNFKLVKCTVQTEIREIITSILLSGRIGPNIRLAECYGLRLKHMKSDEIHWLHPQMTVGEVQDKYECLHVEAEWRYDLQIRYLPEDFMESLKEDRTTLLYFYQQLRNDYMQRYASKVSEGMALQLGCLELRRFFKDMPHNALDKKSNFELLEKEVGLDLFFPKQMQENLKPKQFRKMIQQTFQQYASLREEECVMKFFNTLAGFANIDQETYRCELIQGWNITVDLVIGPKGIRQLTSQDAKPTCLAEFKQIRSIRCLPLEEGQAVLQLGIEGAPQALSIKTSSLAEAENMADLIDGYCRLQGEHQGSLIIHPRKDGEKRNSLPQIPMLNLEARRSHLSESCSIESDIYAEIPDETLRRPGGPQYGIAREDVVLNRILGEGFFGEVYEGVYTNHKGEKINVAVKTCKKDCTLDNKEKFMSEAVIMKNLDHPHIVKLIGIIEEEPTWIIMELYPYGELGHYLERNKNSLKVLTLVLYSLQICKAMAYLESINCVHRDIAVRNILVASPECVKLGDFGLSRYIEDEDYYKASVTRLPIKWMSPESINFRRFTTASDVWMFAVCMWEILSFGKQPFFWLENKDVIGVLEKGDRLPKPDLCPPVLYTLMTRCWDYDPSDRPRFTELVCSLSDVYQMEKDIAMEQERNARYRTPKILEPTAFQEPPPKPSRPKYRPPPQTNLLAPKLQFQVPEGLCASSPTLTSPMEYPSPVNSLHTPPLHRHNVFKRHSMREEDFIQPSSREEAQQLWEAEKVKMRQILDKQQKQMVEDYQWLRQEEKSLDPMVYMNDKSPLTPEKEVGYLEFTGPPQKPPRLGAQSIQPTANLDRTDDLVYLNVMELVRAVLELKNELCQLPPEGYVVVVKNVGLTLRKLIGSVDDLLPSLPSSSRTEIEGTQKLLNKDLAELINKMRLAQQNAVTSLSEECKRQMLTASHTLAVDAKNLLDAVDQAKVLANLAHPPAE

Structure (SMILES)	inhibition [1] [%]	inhibition [2] [%]	inhibition [3] [%]	inhibition [4] [%]	inhibition [5] [%]	inhibition [6] [%]	inhibition [8] [%]	inhibition [7] [%]
COC1CCN(C(=O)c2ccc(-c3cnc4c(c3)N(Cc3cc(Cl)ccc3C(F)(F)F)CCN4)cc2)CC1	68	< 50	< 50	–	–	< 50	–	< 50
O=C(c1ccc(-c2cnc3c(c2)N(Cc2cc(Cl)ccc2C(F)(F)F)CCN3)cc1)N1CCCCC1	< 50	< 50	< 50	–	–	< 50	–	< 50
FC(F)(F)c1ccc(Cl)cc1CN1CCNc2ncc(-c3ccnc(N4CCNCC4)c3)cc21	87	< 50	< 50	< 50	< 50	< 50	< 50	< 50
CC(=O)N1CCN(c2cc(-c3cnc4c(c3)N(Cc3cc(Cl)ccc3C(F)(F)F)CCN4)ccn2)CC1	84	< 50	< 50	< 50	< 50	< 50	82	< 50
O=C(O)c1ccc(-c2cnc3c(c2)N(Cc2cc(Cl)ccc2C(F)(F)F)CCN3)cc1	< 50	< 50	< 50	–	–	< 50	–	< 50
O=C(c1ccc(-c2cnc3c(c2)N(Cc2cc(Cl)ccc2C(F)(F)F)CCN3)cc1)N1CCC(N2CCCC2)CC1	90.8	84.5	< 50	–	–	< 50	–	< 50

More lines, main results first:

inhibition [1] [%]	inhibition [2] [%]	inhibition [3] [%]	inhibition [4] [%]	inhibition [5] [%]	inhibition [6] [%]	inhibition [8] [%]	Structure (SMILES)	inhibition [7] [%]
< 50	< 50	< 50	< 50	< 50	< 50	< 50	CN1CCN(c2ccc(-c3cnc4c(c3)N(Cc3cc(Cl)ccc3Cl)CCN4)cn2)CC1	< 50
71	< 50	< 50	< 50	< 50	< 50	< 50	CN1CCN(c2ccc(-c3cnc4c(c3)N(Cc3cc(Cl)ccc3C(F)(F)F)CCN4)cn2)CC1	< 50
< 50	< 50	< 50	< 50	< 50	< 50	< 50	CN1CCN(c2ccc(-c3cnc4c(c3)N(Cc3c(F)ccc(F)c3Cl)CCN4)cn2)CC1	< 50
< 50	< 50	< 50	< 50	< 50	< 50	< 50	CN1CCN(c2ccc(-c3cnc4c(c3)N(Cc3cc(F)ccc3F)CCN4)cn2)CC1	< 50
